These results are taken from ChEMBL document CHEMBL1153905, “Functionalized 3-benzylidene-indolin-2-ones: inducers of NAD(P)H-quinone oxidoreductase 1 (NQO1) with antiproliferative activity” (Bioorg Med Chem, 2009).

Series [1] can be described thus: Cytotoxicity against mouse Hepa-1c1c7 cells after 48 hrs by MTT assay. In kind it is cell-based. As to conditions: hepa-1c1c7, 48 h. An outline of the steps: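 Murine hepatoma cells in α-MEM with 10% heat- and charcoal-treated fetal calf serum, passages 6–17; MTT read-out as for the cancer lines but with 48 h compound exposure. Highest concentration tested 25 µM. IC50 from survival-versus-concentration curve; mean and SD, n = 3.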

Series [2] concerns the target NAD(P)H dehydrogenase [quinone] 1 (Mus musculus) (UniProt Q64669). The series is described as follows: Induction of NQO1 activity in mouse Hepa-1c1c7 cells assessed as induction ratio at 15 uM after 48 hrs by MTT assay relative to control. In kind it is cell-based. An outline of the steps:
(§1)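 Hepa1c1c7 cells, 10,000 per well, 24 h, were then treated 48 h (DMSO ≤0.5%). Digitonin/EDTA lysates were assayed for menadione-dependent MTT-formazan formation using a G6P/G6PDH NADPH-generating mix with FAD at pH 7.4. The reaction ran 5 min, was stopped with dicoumarol, and read at A590. Degree of induction = (A test − blank)/(A control − blank). Ratios were read off the induction–concentration plot at the EROD test concentration.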
In general terms: Formazan colour is commonly taken as a measure of viable cells.

For series [3], the target named is T1, CYP1A1 (Mus musculus, UniProt P00184).
T1 sequence (P00184 whole entry): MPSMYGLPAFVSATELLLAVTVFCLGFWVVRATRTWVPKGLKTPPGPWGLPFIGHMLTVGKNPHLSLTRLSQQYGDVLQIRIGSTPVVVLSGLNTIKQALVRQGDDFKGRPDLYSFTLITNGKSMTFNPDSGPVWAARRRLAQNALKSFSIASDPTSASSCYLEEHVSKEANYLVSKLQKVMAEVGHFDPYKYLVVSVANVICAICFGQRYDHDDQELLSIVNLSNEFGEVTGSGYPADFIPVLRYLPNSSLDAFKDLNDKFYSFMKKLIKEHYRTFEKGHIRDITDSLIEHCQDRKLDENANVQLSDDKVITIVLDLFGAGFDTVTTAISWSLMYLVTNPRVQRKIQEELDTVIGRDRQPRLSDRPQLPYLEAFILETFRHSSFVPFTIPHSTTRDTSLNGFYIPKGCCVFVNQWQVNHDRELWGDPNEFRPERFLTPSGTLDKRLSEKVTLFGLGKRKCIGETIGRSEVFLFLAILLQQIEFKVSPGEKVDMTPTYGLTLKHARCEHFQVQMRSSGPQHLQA
The series is described as follows: Induction of CYP1A1 activity in mouse Hepa-1c1c7 cells assessed as induction ratio at 15 uM by EROD assay relative to control. It counts as ADME, cell-based. Put shortly: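 Hepa1c1c7 cells were seeded at 10,000 per well and grown 24 h. They were then exposed 48 h to compound (final DMSO 0.5% v/v) at about 4 × the NQO1 CD. After a PBS wash, cells got 5 µM 7-ethoxyresorufin plus 2 mM salicylamide in medium, 37 °C, 40 min. Resorufin was read at ex 530/em 590 nm, corrected for compound fluorescence. Ratio = (F treated − blank)/(F DMSO control − blank); mean ± SD, n = 3.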

Series [4] concerns MCF7. In words: Selectivity ratio of IC50 for human CCL186 cells to IC50 for human MCF7 cells. Put shortly: (§2)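 MTT assay. MCF7 and CCL186 cells were grown in EMEM/10% FBS, HCT116 in McCoy's 5A/10% FBS. Seeding was 10,000 (MCF7), 4000 (HCT116) and 5000 (CCL186) cells per well, 24 h. Compound exposure was 72 h, DMSO ≤1% final. MTT 0.5 mg/ml for 3 h, formazan dissolved in DMSO, A590. IC50 came from sigmoidal survival curves, with 3 separate occasions per concentration. Ratio = IC50 CCL186 / IC50 of the cancer line.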

Series [5] deals with HCT-116. In words: Cell cycle arrest in human HCT116 cells released from G2 block assessed as accumulation at sub G1 phase at 10 uM after 24 hrs by flow cytometry. It counts as functional. (Flow cytometry measures light scatter and fluorescence of single cells or particles in a stream.)
Series [6] is described as follows: Antiproliferative activity against human CCL186 cells after 72 hrs by MTT assay. The following applies: CCL186, 72 h. In kind it is cell-based. Put shortly:
(§3)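 Cells seeded at 10,000 (MCF7), 4000 (HCT116) or 5000 (CCL186) per well and grown 24 h; MCF7 and CCL186 in EMEM with pyruvate, glutamine, 10% FBS; HCT116 in McCoy's 5A with 10% FBS. Compounds from DMSO stocks (≤1% DMSO final), 72 h exposure; MTT 0.5 mg/ml for 3 h, formazan in DMSO read at 590 nm. IC50 from sigmoidal survival curve, three separate occasions.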

Series [7] in a line: Selectivity ratio of IC50 for human CCL186 cells to IC50 for human HCT116 cells. It counts as ADME, cell-based, HCT-116. The following applies: CCL186 cells and HCT116 cells, read-out: Ratio IC50. Put shortly: as §2
Series [8] has as its system HCT-116. The series is described as follows: Cell cycle arrest in human HCT116 cells released from G1 block assessed as accumulation at sub G1 phase at 10 uM after 24 hrs by flow cytometry. It counts as functional.
Series [9] deals with HCT-116. The series is described as follows: Cell cycle arrest in human HCT116 cells released from G2 block assessed as accumulation at G2/M phase at 10 uM after 24 hrs by flow cytometry. It counts as functional.
For series [10], the system named is HCT-116. The series is described as follows: Cell cycle arrest in human HCT116 cells released from G2 block assessed as accumulation at G1 phase at 10 uM after 24 hrs by flow cytometry. In kind it is functional.
The test system of series [11] is HCT-116. In words: Cell cycle arrest in human HCT116 cells released from G1 block assessed as accumulation at G1 phase at 10 uM after 24 hrs by flow cytometry. It counts as functional.
Series [12] has as its system HCT-116. In words: Antiproliferative activity against human HCT116 cells after 72 hrs by MTT assay. In kind it is functional, cell-based. The following applies: HCT-116, 72 h. An outline of the steps: as §3
The subject of series [13] is HCT-116. In words: Cell cycle arrest in human HCT116 cells released from G1 block assessed as accumulation at S phase at 10 uM after 24 hrs by flow cytometry. It counts as functional.
Series [14] concerns HCT-116. The series is described as follows: Cell cycle arrest in human HCT116 cells released from G1 block assessed as accumulation at G2/M phase at 10 uM after 24 hrs by flow cytometry. In kind it is functional.
For series [15], the system named is MCF7. In words: Antiproliferative activity against human MCF7 cells after 72 hrs by MTT assay. In kind it is functional, cell-based. As to conditions: MCF7, 72 h. An outline of the steps: as §3
In series [16] the test system is HCT-116. In words: Cell cycle arrest in human HCT116 cells released from G2 block assessed as accumulation at S phase at 10 uM after 24 hrs by flow cytometry. It counts as functional.
Series [17] relates to HCT-116. In words: Cell cycle arrest in human HCT116 cells released from G1 block assessed as accumulation at G2/M phase at 2.5 uM after 24 hrs by flow cytometry. In kind it is functional.
Series [18] has as its system HCT-116. The series is described as follows: Cell cycle arrest in human HCT116 cells released from G1 block assessed as accumulation at G1 phase at 2.5 uM after 24 hrs by flow cytometry. It counts as functional.
Series [19] has as its system HCT-116. In words: Cell cycle arrest in human HCT116 cells released from G2 block assessed as accumulation at G2/M phase at 2.5 uM after 24 hrs by flow cytometry. In kind it is functional.
The subject of series [20] is HCT-116. The series is described as follows: Cell cycle arrest in human HCT116 cells released from G2 block assessed as accumulation at G1 phase at 2.5 uM after 24 hrs by flow cytometry. In kind it is functional.
The subject of series [21] is HCT-116. The series is described as follows: Cell cycle arrest in human HCT116 cells released from G1 block assessed as accumulation at sub G1 phase at 2.5 uM after 24 hrs by flow cytometry. In kind it is functional.
Series [22] deals with HCT-116. The series is described as follows: Cell cycle arrest in human HCT116 cells released from G2 block assessed as accumulation at sub G1 phase at 2.5 uM after 24 hrs by flow cytometry. It counts as functional.
For series [23], the target named is T1, CYP1A1. The series is described as follows: Induction of CYP1A1 activity in mouse Hepa-1c1c7 cells assessed as induction ratio at 0.5 uM after 48 hrs by EROD assay relative to control. In kind it is ADME, cell-based. An outline of the steps: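 About 10,000 Hepa1c1c7 cells/well cultured 24 h, then compound (0.5% DMSO final) for 48 h, at roughly 4 × the concentration doubling NQO1 activity. After PBS wash, cells given 5 µM 7-ethoxyresorufin plus 2 mM salicylamide, 37 °C, 40 min; resorufin fluorescence ex 530/em 590 nm, corrected for compound fluorescence. Ratio = (treated − blank)/(DMSO control − blank); mean ± SD, n = 3.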

Series [24] has as its target NAD(P)H dehydrogenase [quinone] 1 (Mus musculus) (UniProt Q64669). The series is described as follows: Induction of NQO1 activity in mouse Hepa-1c1c7 cells assessed as induction ratio at 0.5 uM after 48 hrs by MTT assay relative to control. It counts as cell-based. Put shortly: as §1
Series [25] has as its system HCT-116. The series is described as follows: Cell cycle arrest in human HCT116 cells released from G1 block assessed as accumulation at S phase at 2.5 uM after 24 hrs by flow cytometry. It counts as functional.
In series [26] the test system is HCT-116. The series is described as follows: Cell cycle arrest in human HCT116 cells released from G2 block assessed as accumulation at S phase at 2.5 uM after 24 hrs by flow cytometry. It counts as functional.

Where only a bound is given, the exact number is not on record here.

Chain of NAD(P)H dehydrogenase [quinone] 1 (Mus musculus) (Q64669 whole entry): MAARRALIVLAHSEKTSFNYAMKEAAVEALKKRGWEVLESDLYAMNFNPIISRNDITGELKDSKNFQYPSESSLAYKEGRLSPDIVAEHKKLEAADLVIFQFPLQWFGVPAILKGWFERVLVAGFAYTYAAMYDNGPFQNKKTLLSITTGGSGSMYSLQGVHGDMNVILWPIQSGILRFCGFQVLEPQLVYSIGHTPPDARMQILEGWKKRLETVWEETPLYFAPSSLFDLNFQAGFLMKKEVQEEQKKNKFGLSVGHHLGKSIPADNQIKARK

On to `O=C1Nc2ccccc2/C1=C\c1ccc(F)cc1F`, for which, in [1], the IC50 (usually the midpoint of a concentration-inhibition curve) was > 25 µM. The Ratio in series [2] was determined as 5.06. The fold induction – broadly, the ratio of treated to control signal – at 15 µM on CYP1A1 [3] turned out to be 1.89.

As to `COc1cccc(OC)c1/C=C1/C(=O)Nc2ccccc21`, in the series on MCF7 [4], the “Ratio IC50” value is 3.7. Also, the Activity in the series on HCT-116 [5] is given as 9.51%; in the series on HCT-116 [8] it was 3.52%; in the series on HCT-116 [9], 44.99%; with HCT-116 [10] it was 32.97%; with HCT-116 [11], 20.86%; in the series on HCT-116 [13] it was 16%. Moreover, the Activity with HCT-116 [14] is 59.63%; in the series with HCT-116 [16] it was 12.42%. The IC50 turned out to be 17.8 µM in [6], 13.9 µM in [1], 4.8 µM with HCT-116 [12] and 6.2 µM with MCF7 [15]. In addition, the selectivity ratio in series [7] was 2.9.

Regarding `COc1cccc(/C=C2/C(=O)Nc3cc(OC)ccc32)c1`, the Activity came to 71.54% in the series with HCT-116 [17]; 10.56% in the series with HCT-116 [18]; 43.57% in the series on HCT-116 [19]; 26.01% in the series with HCT-116 [20]; 4.22% with HCT-116 [21]; 30.54% with HCT-116 [22]. Moreover, the results for the Activity in the series with HCT-116 [25] and in the series on HCT-116 [26] were 13.81% and 15.36%, respectively. Besides, the “Ratio IC50” value in the series with MCF7 [4] came to 1.5. In addition, the IC50 was found to be 1.8 µM in series [6], 9.8 µM in series [1], 1.2 µM in the series on HCT-116 [12] and 1.3 µM in the series with MCF7 [15]. In addition, the selectivity ratio in series [7] stood at 1.4. On CYP1A1 [23], the fold induction at 48 h, 0.5 µM stood at 1.13. The Ratio in series [24] turned out to be 3.08.
